This is an account of results in PMC9811456 (Molecular Pharmaceutics, 2022).

Usually EC50 stands for the concentration that produces a half-maximal response. A word on the half-life: it is the time in which the quantity being followed falls by half. High values mean slow loss, low ones fast loss. By hepatocyte CLint is commonly meant the capacity of the preparation to metabolise the compound, expressed as a volume cleared per time. A lower hepatocyte CLint goes with slow turnover. As usually defined, the NOAEL is the highest dose or exposure tested at which no adverse effect was seen. Usually AUC stands for concentration integrated over time. In general, Cmax refers to the peak of the concentration-time curve. As a reminder, the Vd is the apparent volume that relates the amount in the body to the concentration in plasma or blood. Broadly, the clearance is the volume of plasma or blood freed of the substance per unit of time.

Several values for one entry are separate records, joined by “and”; a condition that tells them apart may be missing. Identical values can stand only once. Entries after “also recorded” stand apart in the source; their conditions may differ.

The subject of one series is EBV (Akata). As to the kind of experiment: Antiviral qPCR assay, EBV. In kind it is cell-based, Epstein–Barr virus. The conditions noted are these: for SI EBV (Akata): CC50/EC50; for EC50: human gammaherpesvirus 4, Akata, 72 h, read-out: EC50 EBV (Akata).
The subject of the next series is VZV. As to conditions: read-out: EC50 against VZV; published data ref 42; cited from earlier work.
The test system of a further series is HSV-2. As to conditions: read-out: EC50 against HSV-2; published data ref 42; cited from earlier work.
Series [1] relates to human foreskin fibroblast (HFF) cells. Briefly: Intracellular conversion to CDV-PP, HFF model. The conditions noted are these: 30 nM, 72 h. In kind it is cell-based. The gist of the method: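 Primary HFF cells (passage ≤10) were seeded at 6 × 10^6 per T-75 flask for 24 h. They were exposed in triplicate to 30 nM compound or vehicle in DMEM/2% FBS at 37 °C, 5% CO2 for 72 h, after preincubating the dosing solutions 24 h at 37 °C. Half the flasks were counted. The rest were rinsed in chilled saline and lysed in methanol:water 70:30. Prodrug, CDV and CDV-PP were measured by LC–MS/MS (5–2000 nM qualified range). Results are mean ± SD.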

The next series concerns HCMV. As to conditions: read-out: EC50 against CMV; cited from earlier work.
A further series has as its system vaccinia (Copenhagen). Briefly: microbe, parasite or virus in culture. The series is classed as cell-based.
A further series concerns BK virus (Gardner). Briefly: Antiviral qPCR assay, BK virus. In kind it is cell-based. The conditions noted are these: CC50/EC50.
Another series has as its system HCMV (GDG^RK17). Briefly: Antiviral assay, HCMV GDGRK17. The conditions noted are these: CC50/EC50; single replicate. In kind it is cell-based, human cytomegalovirus.
A further series relates to JC virus (MAD-4). As to the kind of experiment: Antiviral qPCR assay, JC virus. In kind it is cell-based. As to conditions: for SI JC virus (MAD-4): CC50/EC50; for EC50: JC polyomavirus, COS-7, 168 h, read-out: EC50 JC virus (MAD-4). In general terms: Real-time PCR tracks product formation cycle by cycle.
The test system of another series is HHV-8 (BCBL-1). As to the kind of experiment: Antiviral qPCR assay, HHV-8. The series is classed as cell-based, human herpes virus 8. As to conditions: for SI HHV-8 (BCBL-1): CC50/EC50; for EC50: Homo sapiens, BCBL1, 168 h, read-out: EC50 HHV-8 (BCBL-1).
Series [2] concerns human adenovirus type 6 (AdV 6), strain tonsil 99 (HAdV-C6). As to the kind of experiment: Hamster model of AdV. The series is classed as in vivo, immunosuppressed male Syrian hamsters. As to conditions: IP, 37 mg/kg induction then 20 mg/kg three times weekly. The method, boiled down: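 Male Syrian hamsters were immunosuppressed with IP cyclophosphamide (140 mg/kg induction, then 100 mg/kg). They received IV 3 × 10^10 pfu/kg AdV 6. There were 7 groups (n = 15), including uninfected vehicle and drug-only (1 mg/kg PO QD) controls. Test compound was given at 0.1, 0.3 or 1 mg/kg, and CDV IP (37, then 20 mg/kg thrice weekly) from day −1. Animals were weighed and observed daily. Liver TCID50 (HEK-293) was taken day 5, with serum transaminases. Survival was compared by log-rank and weight by mixed-effect analysis.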

For the next series, the system named is HHV-6B (Z29). Briefly: Antiviral qPCR assay, HHV-6B. The series is classed as cell-based, human herpes virus-6B. The conditions noted are these: for SI HHV-6B (Z29): CC50/EC50; for EC50: Homo sapiens, MOLT-3, 168 h, read-out: EC50 HHV-6B (Z29).
For another series, the system named is ADV5 (Adenoid 75). As to the kind of experiment: Antiviral CPE assay, ADV5. As to conditions: CC50/EC50. In kind it is cell-based, adenovirus (AdV-5).
Another series has as its system HSV-1. As to conditions: read-out: EC50 against HSV-1; published data ref 42; cited from earlier work.
Series [3] can be described thus: Oral pharmacokinetics and biodistribution in mice. In kind it is in vivo, male CFW mice.
A short description of series [4]: Metabolic stability in rat hepatocytes. The series is classed as in vitro ADME. The method, boiled down: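 In hepatocyte stability, compound at 1 μM was incubated in duplicate with 0.5 × 10^6 cells/mL at 37 °C. Samples were taken over 2 h and quenched and precipitated with ice-cold methanol (1:1). The soluble fraction was analysed by LC–MS/MS.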
In a further series the test system is HSV1 (E-377). Briefly: microbe, parasite or virus in culture. The series is classed as cell-based, herpesvirus 1 (HSV-1).
For series [5] the following is noted: cited from earlier work.
Another series relates to HCMV (AD169). Briefly: Antiviral CPE assay, HCMV AD169. As to conditions: CC50/EC50. In kind it is cell-based, human cytomegalovirus.
For another series, the system named is HSV2 (G). As to the kind of experiment: microbe, parasite or virus in culture. The series is classed as cell-based, herpesvirus 2 (HSV-2).
A further series has as its system MCMV (Smith). As to the kind of experiment: Antiviral qPCR assay, MCMV in MEF cells. As to conditions: CC50/EC50. The series is classed as cell-based, murine cytomegalovirus.
Series [6] in a line: PK in mice after a single intravenous dose. The series is classed as in vivo. As to conditions: mouse, plasma, 1 mg/kg.
The subject of the next series is VZV (Ellen). Briefly: microbe, parasite or virus in culture. The series is classed as cell-based, varicella-zoster virus.
The mark [7] stands for this setting: equimolar oral doses, BCV vs NPP-669.

Consider `Nc1ccn(C[C@@H](CO)OCP(=O)(O)O)c(=O)n1` [CDV, cidofovir], for which the “SI EBV (Akata)” value in the series with EBV (Akata) is >10. For the same compound, the half-maximal effective concentration (EC50) was 10100 ± 3440 nM with EBV (Akata); 500 nM in the series on VZV; 5000 to 6000 nM in the series on HSV-2; ~1000 nM with HCMV; 14600 nM in the series on vaccinia (Copenhagen) (Orthopoxvirus vaccinia, HFF, read-out: EC50 vaccinia (Copenhagen)); 18400 ± 16000 nM in the series with JC virus (MAD-4). The EC50 was 1500 ± 700 nM in the series on HHV-8 (BCBL-1), 7090 ± 3590 nM with HHV-6B (Z29) and 3000 to 5000 nM in the series on HSV-1. Besides, the “intracellular levels of CDV or CDV-PP” value in series [1] (below the detection limit) was ≤ 10 ng/mL. The “SI vaccinia (Copenhagen)” value with vaccinia (Copenhagen) is given as >10. In addition, the “SI BK virus (Gardner)” value with BK virus (Gardner) is >26. Also, the “SI HCMV (GDG^RK17)” value in the series with HCMV (GDG^RK17) is listed as >1034. For the same compound, in the series with JC virus (MAD-4), the “SI JC virus (MAD-4)” value is reported as >8. Also, in the series on HHV-8 (BCBL-1), the “SI HHV-8 (BCBL-1)” value is >67. The “toxicity of the dose needed for antiviral efficacy” value in series [2] is on record as “low-grade toxicity; also recorded: toxic dose”. For the same compound, the “SI HHV-6B (Z29)” value in the series with HHV-6B (Z29) came out at 10. Besides, the “SI ADV5 (Adenoid 75)” value in the series with ADV5 (Adenoid 75) is >23.

Turning to `CCCCCCCCCCCCCCCCOCCCOP(=O)(O)CO[C@H](CO)Cn1ccc(N)nc1=O` [BCV, brincidofovir], in the series on EBV (Akata), the “SI EBV (Akata)” value was >11 and the EC50 was 90 ± 90 nM. Further, the intracellular pro-drug level result in series [1] is recorded as “highest levels of intracellular pro-drug”. Also, in series [3] (setting [7]), the “prodrug exposure in liver tissue” value is reported as “significantly higher levels than NPP-669” and the “prodrug levels in intestinal tissue” value is reported as “retained at substantially higher levels than NPP-669 in the intestinal tissue”. For the same compound, the “plasma levels over 24 h” value in [3] (single oral dose, NPP-669 30 mg/kg, BCV equimolar (26 mg/kg)) was > 0.003 μM and > 2 ng/mL. Further, in series [4], the half-life at 1 μM stood at 2.37 h and the intrinsic clearance (hepatocyte CLint) at 1 μM turned out to be 9.73 µL/min/1e6 cells. The “SI HSV1 (E-377)” value in the series on HSV1 (E-377) (CC50/EC50) was >33. For the same compound, in the series with HSV1 (E-377) (Human alphaherpesvirus 1, HFF, read-out: EC50 HSV1 (E-377)), the concentration for a half-maximal effect (EC50) was found to be 30 ± 20 nM. In the series with BK virus (Gardner), the “SI BK virus (Gardner)” value came to 180. Moreover, the GI toxicity entry in series [5] (daily doses at 10 mg/kg ref 36) is listed as “GI toxicity was noted”. The NOAEL in series [5] (twice weekly, in rats over 13 weeks ref 36) is listed as 15 mg/kg. Further, the “SI HCMV (AD169)” value with HCMV (AD169) came to 540. For the same compound, the “SI HSV2 (G)” value in the series on HSV2 (G) (CC50/EC50) is reported as >50. Moreover, in the series on HSV2 (G) (Human alphaherpesvirus 2, HFF, read-out: EC50 HSV2 (G)), the EC50 stood at 20 ± 10 nM. In the series on JC virus (MAD-4), the “SI JC virus (MAD-4)” value is recorded as >3 and the concentration for a half-maximal effect (EC50) is 350 ± 260 nM. The “SI MCMV (Smith)” value in the series on MCMV (Smith) was >244. For the same compound, in [6], the area under the curve (AUC) stood at 171 ng·h/mL, the Cmax amounted to 491 ng/mL, the Vd was 3.7 L/kg and the clearance amounted to 122 mL/min/kg. In addition, in series [6], the half-life was 0.4 h. Besides, in the series with HHV-8 (BCBL-1), the “SI HHV-8 (BCBL-1)” value is 690 and the EC50 was determined as 1 nM. In addition, in the series with HHV-6B (Z29), the “SI HHV-6B (Z29)” value worked out at 16 and the concentration giving a half-maximal response (EC50) was 30 ± 20 nM. Further, the “SI VZV (Ellen)” value in the series with VZV (Ellen) (CC50/EC50) stood at 114. Besides, in the series on VZV (Ellen) (Human alphaherpesvirus 3, HFF, read-out: EC50 VZV (Ellen)), the EC50 amounted to 5 ± 5 nM. Further, in the series with ADV5 (Adenoid 75), the “SI ADV5 (Adenoid 75)” value was 46.

Consider `Nc1nc(O)c2ncn(COC(CO)CO)c2n1` [ganciclovir], for which the “SI HCMV (AD169)” value in the series with HCMV (AD169) is >92. Besides, the “SI MCMV (Smith)” value with MCMV (Smith) is reported as >19.
